The test system of data set [1] is Klebsiella pneumoniae. Put plainly: Antibacterial activity against NDM-1 producing Klebsiella pneumoniae ATCC BAA-2146 after 18 hrs by agar dilution method. Type of data set: functional. The settings on record: ATCC BAA-2146, 18 h. The method, boiled down: (§1)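 Serial two-fold agar dilution per CLSI; bacteria cultured in Mueller-Hinton broth, inoculum about 10^4 cfu/spot; final concentrations 0.03-128 µg/mL; plates incubated 35 °C for 18 h. MIC = lowest concentration preventing visible growth; representative of at least two independent experiments, a third run when the two disagreed.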
A general note: In agar dilution, organisms are placed on agar that contains the substance at set levels.

Data set [2] relates to Escherichia coli. Put plainly: Antibacterial activity against extended-spectrum beta-lactamase producing Escherichia coli isolate 14-11 after 18 hrs by agar dilution method. Type of data set: functional. The conditions noted are these: isolate 14-11, 18 h. In outline:
as §1

The next data set relates to Acinetobacter baumannii. Put plainly: Antibacterial activity against Acinetobacter baumannii ATCC 19606 after 18 hrs by agar dilution method. The conditions noted are these: ATCC 19606 = CIP 70.34 = JCM 6841, 18 h. It counts as functional. The method, boiled down: as §1
The test system of data set [3] is Escherichia coli. Put plainly: Antibacterial activity against Escherichia coli ATCC 25922 after 18 hrs by agar dilution method. Type of data set: functional. The conditions noted are these: ATCC 25922, 18 h. The method, boiled down:
as §1

Data set [4] deals with Klebsiella pneumoniae. Put plainly: Antibacterial activity against extended-spectrum beta-lactamase producing Klebsiella pneumoniae 700603 after 18 hrs by agar dilution method. It counts as functional. The settings on record: Klebsiella pneumoniae, 700603, 18 h. In outline: as §1
Data set [5] is described as follows: Cytotoxicity against African green monkey Vero cells after 72 hrs by MTT assay. Type of data set: cell-based. The conditions noted are these: chlorocebus sabaeus, Vero cells. The method, boiled down: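 Vero cells seeded at 2x10^3 cells/well, incubated 24 h at 37 °C, 5% CO2, then exposed to compound 72 h; MTT added for 2 h, medium removed, formazan dissolved in DMSO, absorbance read at 570 nm. Viability relative to untreated cells (100%); CC50 as mean ± SD of three independent experiments, each in triplicate.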
On the technique in general: Tetrazolium assays rely on reduction of a dye to a coloured formazan, in cell work by metabolically active cells.

Another data set relates to Pseudomonas aeruginosa. Put plainly: Antibacterial activity against Pseudomonas aeruginosa ATCC 27853 after 18 hrs by agar dilution method. The settings on record: ATCC 27853, 18 h. It counts as functional. In outline:
as §1

The results in this text go back to ChEMBL document CHEMBL4118103, “Synthesis and Bioactivity Investigation of the Individual Components of Cyclic Lipopeptide Antibiotics” (J Med Chem, 2018).

≈ marks a conversion by molar mass, not a printed value. Bridge positions count the residues as written; N and C are the ends. Square brackets hold non-standard residues; d marks the D form. Peptide text beside a SMILES is read from it. * marks the point of attachment. X1 = CC[C@H](C)CCCCC(=O)*; Heptanoyl = CCCCCCC(=O)*; Octanoyl = CCCCCCCC(=O)*; Dab = NCC[C@H](N)C(=O)O

The term MIC denotes the smallest concentration in the dilution series that meets the test's criterion for growth inhibition. Usually CC50 stands for the concentration giving 50% cytotoxicity.

Consider `CC[C@H](C)CCCCC(=O)N[C@@H](CCN)C(=O)N[C@H](C(=O)N[C@@H](CCN)C(=O)N[C@H]1CCNC(=O)[C@H]([C@@H](C)O)NC(=O)[C@H](CCN)NC(=O)[C@H](CCN)NC(=O)[C@H]([C@@H](C)CC)NC(=O)[C@@H](CC(C)C)NC(=O)[C@H](CCN)NC1=O)[C@@H](C)O`, for which the MIC with Klebsiella pneumoniae [1] was 1 µg/mL (≈ 0.855 µM); with Escherichia coli [2], 0.5 µg/mL (≈ 0.428 µM); in the data set with Acinetobacter baumannii, 1 µg/mL (≈ 0.855 µM); with Escherichia coli [3], 1 µg/mL (≈ 0.855 µM); in the data set on Klebsiella pneumoniae [4] it was 1 µg/mL (≈ 0.855 µM); with Pseudomonas aeruginosa, 2 µg/mL (≈ 1.71 µM). Moreover, the CC50 at 72 h in data set [5] was determined as 176 µg/mL (≈ 150 µM).
As to `CC[C@H](C)CCCCC(=O)N[C@@H](CCN)C(=O)N[C@H](C(=O)N[C@H](CO)C(=O)N[C@H]1CCNC(=O)[C@H]([C@@H](C)O)NC(=O)[C@H](CCN)NC(=O)[C@H](CCN)NC(=O)[C@H]([C@@H](C)O)NC(=O)[C@@H](Cc2ccccc2)NC(=O)[C@H](CCN)NC1=O)[C@@H](C)O`, the MIC amounted to 0.5 µg/mL (≈ 0.424 µM) with Klebsiella pneumoniae [1]; 0.5 µg/mL (≈ 0.424 µM) with Escherichia coli [2]; 0.12 µg/mL (≈ 0.102 µM) in the data set on Acinetobacter baumannii; 0.25 µg/mL (≈ 0.212 µM) against Escherichia coli [3]; 1 µg/mL (≈ 0.849 µM) in the data set with Klebsiella pneumoniae [4]; 4 µg/mL (≈ 3.39 µM) in the data set with Pseudomonas aeruginosa. This compound displayed a CC50 at 72 h in data set [5] of 160 µg/mL (≈ 136 µM).
Consider `CCCCCCC(=O)N[C@@H](CCN)C(=O)N[C@H](C(=O)N[C@@H](CCN)C(=O)N[C@H]1CCNC(=O)[C@H]([C@@H](C)O)NC(=O)[C@H](CCN)NC(=O)[C@H](CCN)NC(=O)[C@H](CC(C)C)NC(=O)[C@@H](CC(C)C)NC(=O)[C@H](CCN)NC1=O)[C@@H](C)O` (Heptanoyl-[Dab]T[Dab][Dab][Dab][dL]L[Dab][Dab]T; lactam 4-C), for which the MIC against Klebsiella pneumoniae [1] turned out to be 0.5 µg/mL (≈ 0.438 µM); in the data set with Escherichia coli [2] it was 0.5 µg/mL (≈ 0.438 µM); against Acinetobacter baumannii, 2 µg/mL (≈ 1.75 µM); against Escherichia coli [3], 1 µg/mL (≈ 0.876 µM); against Klebsiella pneumoniae [4], 0.5 µg/mL (≈ 0.438 µM); in the data set with Pseudomonas aeruginosa, 1 µg/mL (≈ 0.876 µM). It took 216 µg/mL (≈ 189 µM) to reach half-maximal cytotoxicity in data set [5] (CC50 at 72 h).
On to `CCCCCCCC(=O)N[C@@H](CCN)C(=O)N[C@H](C(=O)N[C@@H](CCN)C(=O)N[C@H]1CCNC(=O)[C@H]([C@@H](C)O)NC(=O)[C@H](CCN)NC(=O)[C@H](CCN)NC(=O)[C@H](CC(C)C)NC(=O)[C@@H](Cc2ccccc2)NC(=O)[C@H](CCN)NC1=O)[C@@H](C)O` (Octanoyl-[Dab]T[Dab][Dab][Dab][dF]L[Dab][Dab]T; lactam 4-C), for which the MIC came to 1 µg/mL (≈ 0.841 µM) against Klebsiella pneumoniae [1]; 1 µg/mL (≈ 0.841 µM) against Escherichia coli [2]; 0.5 µg/mL (≈ 0.42 µM) in the data set with Acinetobacter baumannii; 0.5 µg/mL (≈ 0.42 µM) in the data set on Escherichia coli [3]; 1 µg/mL (≈ 0.841 µM) in the data set with Klebsiella pneumoniae [4]; 1 µg/mL (≈ 0.841 µM) against Pseudomonas aeruginosa. The compound also displayed a CC50 at 72 h in data set [5] of 86 µg/mL (≈ 72.3 µM).
Take `CCCCCCCC(=O)N[C@@H](CCN)C(=O)N[C@H](C(=O)N[C@@H](CCN)C(=O)N[C@H]1CCNC(=O)[C@H]([C@@H](C)O)NC(=O)[C@H](CCN)NC(=O)[C@H](CCN)NC(=O)[C@H](CC(C)C)NC(=O)[C@@H](CC(C)C)NC(=O)[C@H](CCN)NC1=O)[C@@H](C)O` (Octanoyl-[Dab]T[Dab][Dab][Dab][dL]L[Dab][Dab]T; lactam 4-C): the MIC in the data set with Klebsiella pneumoniae [1] stood at 0.5 µg/mL (≈ 0.433 µM); with Escherichia coli [2] it was 0.5 µg/mL (≈ 0.433 µM); in the data set with Acinetobacter baumannii, 0.5 µg/mL (≈ 0.433 µM); in the data set on Escherichia coli [3], 0.5 µg/mL (≈ 0.433 µM); with Klebsiella pneumoniae [4], 1 µg/mL (≈ 0.865 µM); in the data set with Pseudomonas aeruginosa, 1 µg/mL (≈ 0.865 µM). The compound also registered a CC50 at 72 h in data set [5] of 150 µg/mL (≈ 130 µM).
With `CC[C@H](C)CCCCC(=O)N[C@@H](CCN)C(=O)N[C@H](C(=O)N[C@@H](CCN)C(=O)N[C@H]1CCNC(=O)[C@H]([C@@H](C)O)NC(=O)[C@H](CCN)NC(=O)[C@H](CCN)NC(=O)[C@H](CC(C)C)NC(=O)[C@@H](Cc2ccccc2)NC(=O)[C@H](CCN)NC1=O)[C@@H](C)O` (X1-[Dab]T[Dab][Dab][Dab][dF]L[Dab][Dab]T; lactam 4-C), the minimum inhibitory concentration (MIC) with Klebsiella pneumoniae [1] was 0.25 µg/mL (≈ 0.208 µM); against Escherichia coli [2], 0.5 µg/mL (≈ 0.415 µM); with Acinetobacter baumannii, 0.25 µg/mL (≈ 0.208 µM); in the data set on Escherichia coli [3] it was 1 µg/mL (≈ 0.831 µM); against Klebsiella pneumoniae [4] it was 2 µg/mL (≈ 1.66 µM); with Pseudomonas aeruginosa it was 2 µg/mL (≈ 1.66 µM). The same compound registered a CC50 at 72 h in data set [5] of 71 µg/mL (≈ 59 µM).
On to `CC[C@H](C)CCCCC(=O)N[C@@H](CCN)C(=O)N[C@H](C(=O)N[C@@H](CCN)C(=O)N[C@H]1CCNC(=O)[C@H]([C@@H](C)O)NC(=O)[C@H](CCN)NC(=O)[C@H](CCN)NC(=O)[C@H](C(C)C)NC(=O)[C@@H](CC(C)C)NC(=O)[C@H](CCN)NC1=O)[C@@H](C)O` (X1-[Dab]T[Dab][Dab][Dab][dL]V[Dab][Dab]T; lactam 4-C), for which the MIC with Klebsiella pneumoniae [1] was 0.5 µg/mL (≈ 0.433 µM); with Escherichia coli [2], 0.5 µg/mL (≈ 0.433 µM); with Acinetobacter baumannii, 0.5 µg/mL (≈ 0.433 µM); in the data set on Escherichia coli [3], 0.5 µg/mL (≈ 0.433 µM); against Klebsiella pneumoniae [4], 1 µg/mL (≈ 0.865 µM); with Pseudomonas aeruginosa, 2 µg/mL (≈ 1.73 µM). The CC50 at 72 h in data set [5] was found to be 131 µg/mL (≈ 113 µM).
